Laboratory results: ChEMBL document CHEMBL1287788, “2-aminohydroxamic acid derivatives as inhibitors of Bacillus cereus phosphatidylcholine preferred phospholipase C PC-PLC(Bc)” (Bioorg Med Chem, 2010)

Legend:
[1] = Cytotoxicity against human A549 cells after 24 hrs by MTT assay; type: cell-based; details: read-out: LD50
Phospholipase C [2] = molecular target: T1, Phospholipase C (Bacillus cereus, UniProt P09598); experiment: Inhibition of Bacillus cereus phosphatidylcholine preferred phospholipase C after 100 seconds
T1 sequence (P09598 whole entry): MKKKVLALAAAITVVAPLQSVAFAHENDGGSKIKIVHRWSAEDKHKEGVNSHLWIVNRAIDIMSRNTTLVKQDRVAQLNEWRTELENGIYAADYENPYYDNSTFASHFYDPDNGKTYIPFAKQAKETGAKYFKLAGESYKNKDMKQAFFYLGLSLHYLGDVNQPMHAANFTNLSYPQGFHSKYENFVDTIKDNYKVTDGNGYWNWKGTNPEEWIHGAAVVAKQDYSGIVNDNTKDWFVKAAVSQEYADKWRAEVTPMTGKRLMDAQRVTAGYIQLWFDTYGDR
Procedure, shortened: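 Bacillus cereus PC-PLC activity measured by a coupled read-out: phosphorylcholine released by the enzyme is hydrolysed by alkaline phosphatase, and the freed phosphate ions are quantified. Substrate was 1,2-di-n-hexanoyl-sn-glycero-3-phosphocholine at 2 mM final, below its CMC of 11.1 mM. Compound CMC values were determined so the assay ran under non-micellar conditions.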

[3] = Critical micelle concentration of the compound; type: physicochemical
Phospholipase C [4] = molecular target: T1, Phospholipase C; experiment: Non-competitive inhibition of Bacillus cereus phosphatidylcholine preferred phospholipase C by Dixon plot analysis
Phospholipase C [5] = molecular target: T1, Phospholipase C; experiment: Uncompetitive inhibition of Bacillus cereus phosphatidylcholine preferred phospholipase C by Dixon plot analysis
Phospholipase C [6] = molecular target: T1, Phospholipase C; experiment: Mixed-type inhibition of Bacillus cereus phosphatidylcholine preferred phospholipase C by Dixon plot analysis
[7] = molecular target: T2, Phospholipase C (Bacillus cereus) (UniProt P09598); experiment: Irreversible inhibition of Bacillus cereus phosphatidylcholine preferred phospholipase C assessed as residual activity after 10 mins
T2 sequence (whole entry): T1 sequence (P09598 whole entry)

SMILES | CC50 at 24 h [1] | IC50 (Phospholipase C [2]) | CMC [3] | Ki (Phospholipase C [4]) | Ki (Phospholipase C [5]) | Ki (Phospholipase C [6]) | Activity [7]
CCCCCCCCCCCCCCC(N)C(=O)N(O)CC[N+](C)(C)C.Cl.[Cl-] (centres undefined) | 100 µM | 2 µM | 120 µM |  |  |  | 
CCCCCCCCCCC(N)C(=O)N(O)CCCN(C)C.Cl.Cl (centres undefined) | 40 µM | 100 µM | 79 µM |  |  |  | 
CCCCCCC(N)C(=O)N(CCC[N+](C)(C)C)OCc1ccccc1.Cl.[Cl-] (centres undefined) | > 100 µM | 100 µM | 210 µM |  |  |  | 
CCCCCCC(NC(=O)OC(C)(C)C)C(=O)N(CC[N+](C)(C)C)OCc1ccccc1.[I-] (centres undefined) | > 100 µM | 56 µM | > 500 µM |  |  |  | 
CCCCCCC(N)C(=O)N(CC[N+](C)(C)C)OCc1ccccc1.Cl.[Cl-] (centres undefined) | > 100 µM | > 500 µM | > 500 µM |  |  |  | 
CCCCCCCCCCC(NC(=O)OC(C)(C)C)C(=O)N(CC[N+](C)(C)C)OCc1ccccc1.[I-] (centres undefined) | 28.2 µM | 5 µM | > 500 µM |  |  |  | 
CCCCCCCCCCC(NC(=O)OC(C)(C)C)C(=O)N(CCCN(C)C)OCc1ccccc1 (centres undefined) | 6 µM | 8 µM | 10 µM | 2.5 µM |  |  | 
CCCCCCC(N)C(=O)N(O)CCCN(C)C.Cl.Cl (centres undefined) | > 100 µM | > 500 µM | > 500 µM |  |  |  | 
CCCCCCCCCCCCCCCCCCC(N)C(=O)N(O)CC[N+](C)(C)C.Cl.[Cl-] (centres undefined) | 52.7 µM | 4 µM | 50 µM |  |  |  | 
CCCCCCC(NC(=O)OC(C)(C)C)C(=O)N(CCC[N+](C)(C)C)OCc1ccccc1.[I-] (centres undefined) | > 100 µM | 78 µM | 221 µM |  |  |  | 
CCCCCCCCCCC(N)C(=O)N(O)CC[N+](C)(C)C.Cl.[Cl-] (centres undefined) | > 100 µM | 40 µM | > 500 µM |  | 12 µM |  | 
CCCCCCCCCCC(N)C(=O)N(CCCN(C)C)OCc1ccccc1.Cl.Cl (centres undefined) | 7 µM | 32 µM | 8 µM |  |  |  | 
CCCCCCCCCCCCCCCCCCC(N)C(=O)N(CC[N+](C)(C)C)OCc1ccccc1.Cl.[Cl-] (centres undefined) | 29 µM | 4 µM | 10 µM |  |  |  | 
CCCCCCC(N)C(=O)N(CCCN(C)C)OCc1ccccc1.Cl.Cl (centres undefined) | > 100 µM | > 500 µM | 158 µM |  |  |  | 
CCCCCCCCCCC(NC(=O)OC(C)(C)C)C(=O)N(CCC[N+](C)(C)C)OCc1ccccc1.[I-] (centres undefined) | 17 µM |  | 40 µM |  |  | 2.5 µM | 
CCCCCCC(N)C(=O)N(O)CCC[N+](C)(C)C.Cl.[Cl-] (centres undefined) | > 100 µM | > 500 µM | > 500 µM |  |  |  | 
CCCCCCCCCCCCCCC(N)C(=O)N(CC[N+](C)(C)C)OCc1ccccc1.Cl.[Cl-] (centres undefined) | 75.3 µM | 4 µM | 90 µM |  |  |  | 
CCCCCCCCCCC(N)C(=O)N(O)CCC[N+](C)(C)C.Cl.[Cl-] (centres undefined) | > 100 µM | 58 µM | 97 µM |  |  | 26 µM | 
CCCCCCCCCCCCCCC(NC(=O)OC(C)(C)C)C(=O)N(CC[N+](C)(C)C)OCc1ccccc1.[I-] (centres undefined) | 27.6 µM |  | > 500 µM |  |  |  | 100%
CCCCCCCCCCC(N)C(=O)N(CCC[N+](C)(C)C)OCc1ccccc1.Cl.[Cl-] (centres undefined) | 43.4 µM | 50 µM | 141 µM |  |  |  | 
CCCCCCC(N)C(=O)N(O)CC[N+](C)(C)C.Cl.[Cl-] (centres undefined) | > 100 µM | 500 µM | > 500 µM |  |  |  | 
CCCCCCC(NC(=O)OC(C)(C)C)C(=O)N(CCCN(C)C)OCc1ccccc1 (centres undefined) | 21 µM | 77 µM | 75 µM |  |  |  | 
CCCCCCCCCCC(N)C(=O)N(CC[N+](C)(C)C)OCc1ccccc1.Cl.[Cl-] (centres undefined) | 76.1 µM | 10 µM | > 500 µM |  |  |  | 
CCCCCCCCCCCCCCCCCCC(NC(=O)OC(C)(C)C)C(=O)N(CC[N+](C)(C)C)OCc1ccccc1.[I-] (centres undefined) | 25.1 µM |  | 75 µM |  |  |  | 
